Laboratory results reported in ChEMBL document CHEMBL4038326, “Discovery, Structure-Activity Relationship, and Binding Mode of an Imidazo[1,2-a]pyridine Series of Autotaxin Inhibitors” (J Med Chem, 2017).

Assays:
Autotaxin [1] = target: T1, Autotaxin (Homo sapiens, UniProt Q13822); test: Inhibition of glycosylated human ATX using LPC 16:0 as substrate after 30 mins by luminescence assay
Procedure, shortened: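 Started with 150 µM LPC 16:0 solution, 30 min at 37°C. Stopped with EGTA and choline detected by choline oxidase/HRP/TOOS/4-aminoantipyrine; read after 30 min at room temperature.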

Autotaxin [2] = target: Autotaxin (Rattus norvegicus, UniProt Q64610); test: Inhibition of ATX in rat plasma assessed as reduction in plasma lysophosphatidic acid 18:2 levels after 2 hrs by LC-MS/MS method
Procedure, shortened: (§1)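 Rat plasma thawed on ice and incubated with a compound dose range for 2 h at 37°C. Methanol precipitation with LPA 17:0 internal standard, isocratic C18 LC-MS/MS, LPA 18:2/LPA 17:0 peak-area ratio. % reduction = 100 − (ratio/control ratio × 100). Some compounds were tested only at 0.5, 5 and 50 µM (n = 3).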

[3] = target: Autotaxin (Rattus norvegicus) (UniProt Q64610); test: Inhibition of ATX in rat plasma assessed as reduction in plasma lysophosphatidic acid 18:2 levels at 0.5 to 50 uM after 2 hrs by LC-MS/MS method relative to control; procedure, shortened: as §1
Autotaxin [4] = target: T1, Autotaxin; test: Inhibition of glycosylated human ATX using FS-3 as substrate preincubated for 30 mins followed by substrate addition measured after 30 mins by fluorescence assay
Procedure, shortened: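 Fivefold compound dilutions from a 20 µM top. Started with 0.75 µM FS-3 solution; fluorescence (ex 485, em 520 nm) read after 30 min at room temperature. SD where replicated at least twice.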

[5] = Clearance in Sprague-Dawley rat at 1 mg/kg, iv; type: ADME, organism-based; conditions: in vivo
Procedure, shortened: (§2)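 PK from single 1 mg/kg iv and 5 mg/kg po doses (n = 3); mice sampled compositely as a group of six. Plasma drug by LC-MS/MS against an eight-level calibration curve with QCs, LLOQ 4 ng/mL. Parameters by noncompartmental analysis of averaged plasma concentrations; CV% reported for rats.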

[6] = Oral bioavailability in Sprague-Dawley rat at 5 mg/kg; type: ADME, organism-based; conditions: in vivo; procedure, shortened: as §2
[7] = Volume of distribution at steady state in mouse at 1 mg/kg, iv; type: ADME, organism-based; conditions: in vivo, read-out: Vdss; procedure, shortened: as §2
Rattus norvegicus [8] = test: In vivo inhibition of ATX in Sprague-Dawley rat plasma assessed as reduction in plasma lysophosphatidic acid 18:2 levels at 5 mg/kg, po measured after 0.5 hrs by LC-MS/MS method; type: functional
Procedure, shortened: (§3)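 Fasted male Sprague Dawley rats given 5 mg/kg orally in 10% hydroxypropyl-β-cyclodextrin, pH 3 with citric acid. Jugular catheter blood taken into Li-heparin at 0.5, 1 and 3 h. Methanol precipitation with LPA 17:0 internal standard, isocratic C18 LC-MS/MS, peak-area ratio of LPA 18:2 to LPA 17:0 with no calibration curve. % reduction against the vehicle group mean at the same time; 3 animals.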

Rattus norvegicus [9] = test: In vivo inhibition of ATX in Sprague-Dawley rat plasma assessed as reduction in plasma lysophosphatidic acid 18:2 levels at 5 mg/kg, po measured after 1 hr by LC-MS/MS method; type: functional; procedure, shortened: as §3
[10] = Plasma concentration in Sprague-Dawley rat at 5 mg/kg, po measured after 1 hr by LC-MS/MS method; type: ADME, organism-based
Procedure, shortened: (§4)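 Fasted male Sprague Dawley rats dosed orally at 5 mg/kg in 10% hydroxypropyl-β-cyclodextrin (pH 3, citric acid); jugular catheter blood into Li-heparin at 0.5, 1, 3 h. Plasma level by LC-MS/MS against an eight-level calibration curve with QCs, LLOQ 4 ng/mL; mean of 3 animals.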

[11] = Plasma concentration in Sprague-Dawley rat at 5 mg/kg, po measured after 3 hrs by LC-MS/MS method; type: ADME, organism-based; procedure, shortened: as §4
Rattus norvegicus [12] = test: In vivo inhibition of ATX in Sprague-Dawley rat plasma assessed as reduction in plasma lysophosphatidic acid 18:2 levels at 5 mg/kg, po measured after 3 hrs by LC-MS/MS method; type: functional; procedure, shortened: as §3
[13] = Volume of distribution at steady state in Sprague-Dawley rat at 1 mg/kg, iv; type: ADME, organism-based; conditions: in vivo, read-out: Vdss; procedure, shortened: as §2
[14] = Half life in Sprague-Dawley rat at 1 mg/kg, iv; type: ADME, organism-based; conditions: in vivo; procedure, shortened: as §2
[15] = Plasma concentration in Sprague-Dawley rat at 5 mg/kg, po measured after 0.5 hrs by LC-MS/MS method; type: ADME, organism-based; procedure, shortened: as §4
[16] = Half life in mouse at 1 mg/kg, iv; type: ADME, organism-based; conditions: in vivo; procedure, shortened: as §2
[17] = Protein binding in Sprague-Dawley rat plasma; type: ADME, cell-free; conditions: read-out: PPB
[18] = target: Autotaxin (Rattus norvegicus) (UniProt Q64610); conditions: 5 uM
[19] = target: Autotaxin (Rattus norvegicus) (UniProt Q64610); conditions: 50 uM
[20] = target: Autotaxin (Rattus norvegicus) (UniProt Q64610); conditions: 0.5 uM

| SMILES | IC50 (Autotaxin [1]) [nM] | other results |
| --- | --- | --- |
| CCc1nc2ccc(N3CCN(Cc4ncon4)CC3)cn2c1N(C)c1nc(-c2ccc(F)cc2)cs1 | 1710 |  |
| CCc1nc2ccc(C3CCN(CC(=O)N4CCCC4)CC3)cn2c1N(C)c1nc(-c2ccc(F)cc2)cs1 | 86 | IC50 (Autotaxin [2]): 115 nM |
| CCc1nc2ccc(C3CCN(S(C)(=O)=O)CC3)cn2c1N(C)c1nc(-c2ccc(F)cc2)c(C(=O)O)s1 | > 10000 |  |
| CCc1nc2ccc(C3CCN(CC(=O)N(C)C)CC3)cn2c1N(C)c1nc(-c2ccc(F)cc2)cs1 | 261 | IC50 (Autotaxin [2]): 476 nM |
| CCc1nc2ccc(C3CCN(S(C)(=O)=O)CC3)cn2c1N(C)c1nc(-c2ccc(F)cc2C#N)cs1 | 126 |  |
| CCc1nc2ccc(C3CCN(S(C)(=O)=O)CC3)cn2c1N(C)c1nc(-c2ccc(F)cc2)c(C)s1 | 2270 |  |
| CCc1nc2ccc(N3CCOCC3)cn2c1N(C)c1nc(-c2ccc(F)cc2)cs1 | 6800 | inhibition [3]: < 50%; IC50 (Autotaxin [2]): > 50000 nM; IC50 (Autotaxin [4]): 8 nM |
| CCc1nc2ccc(N3CCN(Cc4ncc[nH]4)CC3)cn2c1N(C)c1nc(-c2ccc(F)cc2)cs1 | > 4100 |  |
| CCc1nc2ccc(C3CCN(S(C)(=O)=O)CC3)cn2c1N(C)c1nc(-c2ccc(F)cc2C)cs1 | 533 |  |
| CCc1nc2ccc(C3CCN(S(C)(=O)=O)CC3)cn2c1N(C)c1nc(-c2ccc(C(F)(F)F)cc2)cs1 | 1000 |  |
| CCc1nc2ccc(C(=O)NCCO)cn2c1N(C)c1nc(-c2ccc(Cl)cc2)cs1 | > 10000 | clearance [5]: 2.5 mL/min/kg; inhibition [3]: < 50%; IC50 (Autotaxin [2]): > 50000 nM; bioavailability [6]: 39%; IC50 (Autotaxin [4]): 122 nM |
| CCc1nc2ccc(C3CCN(S(C)(=O)=O)CC3)cn2c1N(C)c1nc2c(s1)Cc1ccc(F)cc1-2 | 804 |  |
| CCc1nc2ccc(C3CCN(S(C)(=O)=O)CC3)cn2c1N(C)c1nc(-c2cc(F)cc(F)c2)cs1 | 4250 |  |
| CCc1nc2ccc(C3CCN(S(C)(=O)=O)CC3)cn2c1N(C)c1nc(-c2ccc(F)cc2)c(C#N)s1 | 138 |  |
| CCc1nc2ccc(N3CCN(CCO)CC3)cn2c1N(C)c1nc(-c2ccc(F)cc2)cs1 | 2360 | IC50 (Autotaxin [2]): 6080 nM; IC50 (Autotaxin [4]): 12 nM |
| CCc1nc2ccc(C3CCN(S(C)(=O)=O)CC3)cn2c1N(C)c1nc(-c2ccc(C(C)(C)C)cc2)cs1 | 7610 |  |
| CCc1nc2ccc(C3CCN(CC(=O)NC4CC4)CC3)cn2c1N(C)c1nc(-c2ccc(F)cc2)cs1 | 1610 |  |
| CCc1nc2ccc(C3CCN(CC(N)=O)CC3)cn2c1N(C)c1nc(-c2ccc(F)cc2)cs1 | 2370 |  |
| CCc1nc2ccc(C3CCN(S(C)(=O)=O)CC3)cn2c1N(C)c1nc(C2CCCCC2)cs1 | 1900 |  |

| SMILES | IC50 (Autotaxin [1]) [nM] | other results |
| --- | --- | --- |
| CCc1nc2ccc(C3CCN(CC(=O)N4CC(O)C4)CC3)cn2c1N(C)c1nc(-c2ccc(F)cc2)c(C#N)s1 |  | Vd [7]: 1.7 L/kg; inhibition in vivo at 5 mg/kg (Rattus norvegicus [8]): 74%; inhibition in vivo at 5 mg/kg (Rattus norvegicus [9]): 82%; concentration at 1 h [10]: 34 nM; concentration at 3 h [11]: 58 nM; inhibition in vivo at 5 mg/kg (Rattus norvegicus [12]): 97%; Vd [13]: 8.3 L/kg; half-life [14]: 2.1 h; concentration at 0.5 h [15]: 67 nM; half-life [16]: 2 h; fraction unbound [17]: < 0.01 |
| CCOC(=O)N1CCC(NC(=O)c2ccc3nc(CC)c(N(C)c4nc(-c5ccc(Cl)cc5)cs4)n3c2)CC1 | 6560 | IC50 (Autotaxin [2]): 12600 nM; IC50 (Autotaxin [4]): 5 nM |
| CCc1nc2ccc(C3CCN(S(C)(=O)=O)CC3)cn2c1N(C)c1nc2c(s1)Cc1cc(F)ccc1-2 | 1210 |  |
| CCc1nc2ccc(N3CCN(Cc4ncco4)CC3)cn2c1N(C)c1nc(-c2ccc(F)cc2)cs1 | 1520 |  |
| CCc1nc2ccc(C3CCN(S(C)(=O)=O)CC3)cn2c1N(C)c1nc(-c2ccc(F)cc2F)cs1 | 2020 |  |
| CCOC(=O)N1CCC(NCc2ccc3nc(CC)c(N(C)c4nc(-c5ccc(Cl)cc5)cs4)n3c2)CC1 | 1210 | inhibition [18]: 67%; inhibition [19]: 100%; inhibition [20]: 7%; IC50 (Autotaxin [2]): < 5000 nM; IC50 (Autotaxin [4]): 9 nM |
| CCc1nc2ccc(N3CCN(CC(=O)O)CC3)cn2c1N(C)c1nc(-c2ccc(F)cc2)cs1 | 9160 |  |
| CCc1nc2ccc(C3CCN(S(C)(=O)=O)CC3)cn2c1N(C)c1nc(-c2ccc(F)cc2)c(C(N)=O)s1 | 1410 |  |
| CCOC(=O)CN1CCN(c2ccc3nc(CC)c(N(C)c4nc(-c5ccc(F)cc5)cs4)n3c2)CC1 | 280 |  |
| CCc1nc2ccc(C3CCN(S(C)(=O)=O)CC3)cn2c1N(C)c1nc(-c2ccc(F)cc2)cs1 | 710 | IC50 (Autotaxin [2]): 1030 nM |
| CCc1nc2ccc(N3CCN(Cc4cnc[nH]4)CC3)cn2c1N(C)c1nc(-c2ccc(F)cc2)cs1 | 771 | IC50 (Autotaxin [2]): 4100 nM |
| CCc1nc2ccc(N3CCN(CC(=O)N4CCOCC4)CC3)cn2c1N(C)c1nc(-c2ccc(F)cc2)cs1 | 231 |  |
| CCOC(=O)CN1CCC(c2ccc3nc(CC)c(N(C)c4nc(-c5ccc(F)cc5)cs4)n3c2)CC1 | 480 |  |
| CCc1nc2ccc(C3CCN(S(C)(=O)=O)CC3)cn2c1N(C)c1nc(-c2ccc(F)c(F)c2)cs1 | 1900 |  |
| CCc1nc2ccc(C3CCN(S(C)(=O)=O)CC3)cn2c1N(C)c1nc2ccccc2s1 | > 10000 |  |
| CCc1nc2ccc(-c3cccnc3)cn2c1N(C)c1nc(-c2ccc(F)cc2)cs1 | > 10000 | inhibition [3]: < 50%; IC50 (Autotaxin [2]): > 50000 nM; IC50 (Autotaxin [4]): 2 nM |
| CCc1nc2ccc(C3CCN(S(C)(=O)=O)CC3)cn2c1N(C)c1nc(-c2ccc(Cl)nc2)cs1 | 493 |  |
| CCc1nc2ccc(C3CCN(S(=O)(=O)CCCN(C)C)CC3)cn2c1N(C)c1nc(-c2ccc(F)cc2)cs1 | 357 |  |
| CCc1nc2ccc(C3CCN(S(C)(=O)=O)CC3)cn2c1N(C)c1nc(-c2ccc(OC)cc2)cs1 | 1680 |  |
